Source: PubChem BioAssay (The Scripps Research Institute Molecular Screening Center)
TAAR1 antag: human TAAR1 antagonism. CHO RD-HGA16 TAAR1, Fluo-8 calcium fluorescence, antagonist. inhibition, % at 3 µM. 360,000 compounds, 1.5% hits;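 active = inhibition above a per-plate cutoff, the mean inhibition of test compounds on that plate plus 3 SD, cut at about 49% in these data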;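 note: 0% = DMSO plus EC80 beta-PEA response and 100% = DMSO alone without agonist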
Target sequence (Q96RJ0 whole entry, looked up): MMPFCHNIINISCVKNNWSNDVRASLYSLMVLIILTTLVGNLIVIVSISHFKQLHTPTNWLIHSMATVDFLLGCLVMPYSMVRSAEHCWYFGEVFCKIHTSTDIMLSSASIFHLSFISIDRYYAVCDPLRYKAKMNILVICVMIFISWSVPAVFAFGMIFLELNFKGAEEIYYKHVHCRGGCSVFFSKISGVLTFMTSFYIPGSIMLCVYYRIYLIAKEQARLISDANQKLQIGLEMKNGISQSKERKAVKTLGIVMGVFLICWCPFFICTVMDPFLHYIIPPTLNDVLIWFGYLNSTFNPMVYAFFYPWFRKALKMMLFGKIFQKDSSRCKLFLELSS
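System: RD-HGA16 CHO cells with stable hTAAR1 and Gα16 | Probe or stimulus: EC80 β-phenethylamine stimulus | Dosing: 3 µM, single point | Times: Dye loading 75 min at 37 °C, then 30 min room temperature | Measured by: Fluo-8 calcium-sensitive fluorescence | Read-out basis: % inhibition of agonist calcium response | Replicates: n of 1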
OX1R antag-1: OX1R (human) antagonism. O43613. OX1R-expressing cells, FRET antagonist read-out. inhibition, % at 6.6 µM. 330,000 compounds, 1.8% hits; in the data active = inhibition mostly above about 38%, no sharp cut-off; inactive = mostly below about 40%;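 note: 0% = agonist challenge alone and 100% = reference antagonist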
OX1R antag-2: blocks the human orexin 1 receptor; O43613; CHO/OX1R cells, Fluo-8 calcium fluorescence, orexin A; inhibition, % at 5 µM; 330,000 compounds, 0.43% hits; AID 434989;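 active = inhibition above its plate's threshold, mean inhibition of all tested compounds on the plate plus 3 SD, cut at about 37% in these data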;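 note: 0% = orexin A challenge wells and 100% = SB-334867-A antagonist wells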
TAAR1 ag: agonists of human TAAR1; 360,000 compounds, 0.99% hits; AID 624467; activation, % at 3 µM; CHO RD-HGA16 TAAR1, Fluo-8 calcium fluorescence; vehicle wells 0%, saturating PEA agonist 100%;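 active = activation above the mean activation of all test compounds in the run plus 3 SD, cut at about 38% in these data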
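Test system: RD-HGA16 (CHO) cells co-expressing Gα16 and hTAAR1 | Doses: Single dose, 3 µM | Schedule: 17-24 h seeding, 75 min 37 °C dye, 30 min RT | Evaluation: % activation from peak over basal fluorescence ratio, DMSO-to-PEA scaled | Technique: Kinetic Fluo-8 calcium fluorescence | Benchmarks: Low control DMSO, high control PEA (EC100)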
CHO parental Ca: counter-screen for OX1R antagonists: effect in parental CHO cells. parental CHO-K1, ATP-induced calcium, Fluo-8 fluorescence. inhibition, % at 5.6 µM. 330,000 compounds, 0.63% hits. AID 463079;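 active = inhibition above that plate's mean sample inhibition plus 3 SD, cut at about 26% in these data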;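 note: 0% = ATP-challenged DMSO wells and 100% = DMSO wells without ATP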
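Material: Parental CHO cells | Reagent: ATP | Compound dosing: Single nominal dose of 5.6 µM per compound | Detection: Intracellular calcium via Fluo-8 no-wash fluorescent dye | Read-out: % inhibition of ATP-induced calcium mobilization | Benchmarks: Low control ATP plus DMSO, high control DMSO only | Replicates: Singlicate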
GPR7 antag: blocks human GPR7 receptor signaling; inhibition, % at 4.4 µM; GPR7-expressing cells, fluorescence antagonist assay; AID 1861; 290,000 compounds, 1.1% hits; P48145; in the data active = inhibition above about 16%, passing the limit was not always enough;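 note: cells stimulated with the agonist NPW; 0% = agonist with vehicle and 100% = vehicle without agonist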
Target sequence (P48145 whole entry, looked up): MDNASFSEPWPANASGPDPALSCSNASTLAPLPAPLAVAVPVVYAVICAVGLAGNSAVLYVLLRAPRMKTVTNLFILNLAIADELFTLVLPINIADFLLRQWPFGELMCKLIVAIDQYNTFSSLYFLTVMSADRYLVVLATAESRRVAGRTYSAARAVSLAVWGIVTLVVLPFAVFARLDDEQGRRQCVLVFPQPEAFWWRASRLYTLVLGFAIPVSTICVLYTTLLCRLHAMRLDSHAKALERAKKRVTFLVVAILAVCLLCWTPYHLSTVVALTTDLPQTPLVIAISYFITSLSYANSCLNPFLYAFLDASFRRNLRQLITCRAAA
TAAR1 ag conf: human TAAR1 agonism, confirmed. shares compounds with TAAR1 ag. CHO RD-HGA16 TAAR1, Fluo-8 calcium fluorescence; scaled: DMSO 0%, maximal phenethylamine 100%. activation, % at 3 µM. 2,400 compounds, 82% hits. AID 651783;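 active = activation above a cutoff set at the run's mean compound activation plus 3 SD, cut at about 39% in these data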
Ga16 nonsel ag: nonselective agonism, TAAR1 counter-screen. shares compounds with TAAR1 ag. CHO-Ga16 parental, Fluo-8 calcium fluorescence; normalized to maximal ATP response, DMSO zero. 2,400 compounds, 50% hits. activation, % at 3 µM;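 active = activation above the run cutoff, the mean activation over all tested wells plus 3 SD, cut at about 12% in these data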;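 note: 0% = DMSO wells and 100% = maximal ATP response on the peak over basal ratio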
TAAR1 desensitize: counter-screen for human TAAR1 agonists: agonists that desensitize TAAR1 | shares compounds with TAAR1 ag | CHO RD-HGA16 hTAAR1, Fluo-8 calcium, beta-PEA response inhibition | inhibition, % at 3 µM | 2,400 compounds, 46% hits | AID 651951;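 active = inhibition above the run cutoff, the mean inhibition of all test compounds plus 3 SD, cut at about 49% in these data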;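 note: beta-PEA stimulus applied at its EC80; loss of beta-PEA calcium signal after compound pretreatment read as receptor desensitization; 0% = DMSO with beta-PEA at EC80 and 100% = DMSO alone without agonist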
Ga16 antag count: nonselective Ga16 antagonism, counter-screen. 2,400 compounds, 39% hits. CHO-Ga16 ATP-induced calcium, Fluo-8 fluorescence. inhibition, % at 3 µM. shares compounds with TAAR1 ag;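 active = inhibition above the plate's mean compound inhibition plus 3 SD, computed per plate, cut at about 22% in these data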;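 note: 0% = EC80 ATP with DMSO and 100% = DMSO wells without ATP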
Active calls of the source: *. An excerpt weighted towards active compounds, which were near 4.6% of everything screened.

How did COc1ccc(-c2csc(NC(C)=O)n2)cc1OC do in these assays?
TAAR1 antag: -0.5; OX1R antag-1: 12.2; OX1R antag-2: -14.7; TAAR1 ag: 3.4; CHO parental Ca: 6.8; GPR7 antag: 2.0

How did CCC(=O)N(CC)c1nc(-c2cc(OC)ccc2OC)cs1 do in these assays?
TAAR1 antag: 43.0; OX1R antag-1: 14.9; OX1R antag-2: -27.4; TAAR1 ag: 50.3*; CHO parental Ca: -17.9; GPR7 antag: -16.3; TAAR1 ag conf: 44.7*; Ga16 nonsel ag: 35.5*; TAAR1 desensitize: 39.5; Ga16 antag count: 26.5*

How did Brc1ccc(C2C3=C(Nc4ncnn42)c2ccccc2OC3c2ccncc2)cc1 (centres undefined) do in these assays?
TAAR1 antag: 19.4; OX1R antag-1: 9.4; OX1R antag-2: -29.5; TAAR1 ag: 43.0*; CHO parental Ca: -25.2; GPR7 antag: -8.1; TAAR1 ag conf: 11.9; Ga16 nonsel ag: 5.6; TAAR1 desensitize: 2.9; Ga16 antag count: 13.0

Results for CCN(CC)CCNC(=O)c1ccc(NC(=O)c2cccc(S(=O)(=O)N3c4ccccc4CC3C)c2)cc1 (centres undefined) ?
TAAR1 antag: -6.5; OX1R antag-1: 14.7; OX1R antag-2: -21.1; TAAR1 ag: 14.0; CHO parental Ca: -8.6; GPR7 antag: 0.6

What do the screens show for `CCOC(=O)c1cc(-c2cccc([N+](=O)[O-])c2)on1`?
TAAR1 antag: -12.1; OX1R antag-1: 26.5; OX1R antag-2: 10.7; TAAR1 ag: -1.2; CHO parental Ca: 18.9; GPR7 antag: -16.6

What do the screens show for `Cc1ccc(-n2sc3ccccc3c2=O)cc1S(=O)(=O)N1CCCCC1`?
TAAR1 antag: 16.1; OX1R antag-1: 18.0; OX1R antag-2: 8.2; TAAR1 ag: 70.1*; CHO parental Ca: 11.1; GPR7 antag: 7.1; TAAR1 ag conf: 16.6; Ga16 nonsel ag: 14.1*; TAAR1 desensitize: 16.6; Ga16 antag count: 16.5

What do the screens show for `CCn1c(=O)c(C(=O)NNC(=O)c2ccccc2F)c(O)c2ccccc21`?
TAAR1 antag: 51.9*; OX1R antag-1: 13.1; OX1R antag-2: -10.0; TAAR1 ag: 101.6*; CHO parental Ca: -15.8; GPR7 antag: 1.9; TAAR1 ag conf: 98.9*; Ga16 nonsel ag: 88.6*; TAAR1 desensitize: 56.1*; Ga16 antag count: 59.9*

How did N#Cc1ccc(C(C(=O)NC2CCCCC2)n2c(=O)c(-c3cc4ccccc4[nH]3)nc3ccccc32)cc1 (centres undefined) do in these assays?
TAAR1 antag: -33.4; TAAR1 ag: 0.1

Results for COc1ccc(-c2nc(CSCC(=O)N3CCc4ccccc4C3)c(C)o2)cc1OC ?
TAAR1 antag: 29.1; OX1R antag-1: 25.6; OX1R antag-2: -28.6; TAAR1 ag: 68.4*; CHO parental Ca: -24.2; GPR7 antag: -4.4; TAAR1 ag conf: 93.6*; Ga16 nonsel ag: 1.5; TAAR1 desensitize: 59.6*; Ga16 antag count: 1.4

What do the screens show for `CC(=O)C1=C(O)C(=O)N(CC#N)C1c1cccs1` (centres undefined)?
TAAR1 antag: 6.6; OX1R antag-1: 17.9; OX1R antag-2: -8.0; TAAR1 ag: 12.1; CHO parental Ca: -0.7; GPR7 antag: 24.7

How did O=C(NNC(=O)c1ccc(NC(=O)c2ccccc2)cc1)c1ccccc1 do in these assays?
TAAR1 antag: 16.4; OX1R antag-1: 12.3; OX1R antag-2: -22.1; TAAR1 ag: 60.9*; CHO parental Ca: -2.9; GPR7 antag: 2.6; TAAR1 ag conf: 22.0; Ga16 nonsel ag: 0.3; TAAR1 desensitize: 14.0; Ga16 antag count: 3.5

What do the screens show for `COc1ccccc1CNC(=O)COC(=O)/C=C/c1ccc(OC(F)F)c(OC)c1`?
TAAR1 antag: 78.3*; OX1R antag-1: 28.1; OX1R antag-2: -13.9; TAAR1 ag: 92.2*; CHO parental Ca: 4.3; TAAR1 ag conf: 47.0*; Ga16 nonsel ag: 22.8*; TAAR1 desensitize: 56.9*; Ga16 antag count: 23.0*

What do the screens show for `CC(C)(C)CN1CCNC(=O)C1CC(=O)NCCc1ccccc1F` (centres undefined)?
OX1R antag-1: 20.2; OX1R antag-2: -30.3; CHO parental Ca: -36.0; GPR7 antag: 5.6; Ga16 nonsel ag: 2.4; Ga16 antag count: 5.0

How did CN1CCN(C2Cc3ccccc3Sc3ccc(Cl)cc32)CC1 (centres undefined) do in these assays?
TAAR1 antag: 11.7; OX1R antag-1: 4.2; OX1R antag-2: -25.7; TAAR1 ag: 27.3; CHO parental Ca: -11.4

Results for Cc1cccc(C(=O)NNC(=S)NC(=O)c2cccs2)c1 ?
TAAR1 antag: 60.0*; OX1R antag-1: 11.9; OX1R antag-2: 32.0; TAAR1 ag: 142.3*; CHO parental Ca: 33.5*; GPR7 antag: 7.4; TAAR1 ag conf: 120.5*; Ga16 nonsel ag: 95.2*; TAAR1 desensitize: 74.7*; Ga16 antag count: 53.2*

Results for c1ccc2c(c1)CCN(c1nc3cc4c(cc3s1)OCCO4)C2 ?
TAAR1 antag: 2.7; OX1R antag-1: 28.2; OX1R antag-2: -25.1; TAAR1 ag: 56.0*; CHO parental Ca: -14.7; GPR7 antag: -3.0; TAAR1 ag conf: 80.6*; Ga16 nonsel ag: 3.0; TAAR1 desensitize: 37.8; Ga16 antag count: 9.6

Results for O=[N+]([O-])C1=CC=C2C(=NC3(CCCCC3)N2O)C1=NCCc1ccccc1 ?
TAAR1 antag: 14.2; TAAR1 ag: 44.2*; GPR7 antag: -0.4; TAAR1 ag conf: 78.6*; Ga16 nonsel ag: 0.7; TAAR1 desensitize: 50.4*; Ga16 antag count: 4.4

Results for C=CCNCCCOc1ccc(C(C)(C)c2ccccc2)cc1 ?
TAAR1 antag: -6.2; OX1R antag-1: 0.7; OX1R antag-2: -17.0; TAAR1 ag: 60.8*; CHO parental Ca: -4.9; GPR7 antag: -3.7; TAAR1 ag conf: 89.7*; Ga16 nonsel ag: 25.3*; TAAR1 desensitize: 63.6*; Ga16 antag count: 17.4

What do the screens show for `COC(=O)c1ccc(CNCC(O)COc2ccc(-c3ccccc3)cc2)cc1` (centres undefined)?
TAAR1 antag: 17.6; OX1R antag-1: 0.5; OX1R antag-2: -18.5; TAAR1 ag: 55.9*; CHO parental Ca: -3.6; GPR7 antag: 7.8; TAAR1 ag conf: 26.8; Ga16 nonsel ag: 21.8*; TAAR1 desensitize: 28.1; Ga16 antag count: 29.6*

What do the screens show for `COC(=O)c1cccc(NC(=O)CSc2nnc(C)o2)c1`?
TAAR1 antag: -3.5; OX1R antag-1: 3.2; OX1R antag-2: 1.3; TAAR1 ag: -0.7; CHO parental Ca: -7.1; GPR7 antag: -5.0
